Results filed as inconclusive are left out.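 The calls were made as follows, unless noted: active = cell viability at or below a set limit in both duplicate runs, the limit being the all-compound median minus 4 SD (cut at about 23% in these data, passing the limit was not always enough); inconclusive = no clear call, values can overlap the other calls; inactive = the rest.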
How the values were obtained:
[1] = S. cerevisiae growth inhibition in permissive medium (OD615), pilot counter-assay for S. cerevisiae lifespan shortening project, permissive growth control (AID 705;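 active = growth inhibition above 25% in both replicates, a cutoff set 3 SD above the mean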); settings: OD615, 24 h, at 10 µM, hits give high values
Outline: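 Test system: Saccharomyces cerevisiae strain carrying genetically modified DeaD replicative-lifespan system; buffer or medium: SC raffinose/galactose permissive medium; dosing: one dose 10 µM, DMSO 0.25% final; times: 24 h exposure, 30 °C; measured by: OD at 615 nm; read-out basis: growth inhibition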

[2] = S. cerevisiae growth inhibition in restrictive medium, OD615, pilot screen, restrictive growth control, yeast lifespan reduction project (AID 706;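 active = growth inhibition above a set limit, 3 SD over mean compound inhibition, in both replicates, cut at about 43% in these data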;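 also: modified DeaD lifespan yeast strain shifted to restrictive glucose medium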); settings: OD615, 48 h, at 10 µM, hits give high values
Outline: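 material = engineered S. cerevisiae DeaD strain | buffer or medium = glucose-based CSMM-D restrictive medium | dosing = one concentration, 10 µM final, 0.25% DMSO | schedule = 4 h pre-growth plus 48 h compound exposure, 30 °C | detection = OD615 absorbance reading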

[3] = doxorubicin toxicity protection in MRP-1 cells – H69AR cells, CellTiter-Glo, duplicate, MRP-1 activator project, pilot screen (AID 807;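 active = viability increase at or above a cutoff of the median across tested compounds plus 3 SD, cut at about 8.5% in these data, passing the limit was not always enough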;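 also: compound pretreatment 18-22 h then 72 h combined with doxorubicin; 0% = doxorubicin alone and 100% = vehicle without doxorubicin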); settings: H69AR viability with doxorubicin, CellTiter-Glo luminescence; at 10 µM; hits give high values
[4] = viability of HCT116 without oncogenic beta-catenin – human colon tumor cells, pilot screen (AID 823); settings: HCT116 beta-catenin knockout viability, CellTiter-Glo, 60 h; at 10 µM; hits give low values;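 also: 0% = wells killed by 20 µM Hyamine and 100% = untreated DMSO cell wells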
[5] = viability of PTEN-null HCT116 cells – cell-based, HCT116 clonal line, CellTiter-Glo, pilot screen (AID 824;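 active = viability at or below 27.92% in each of two runs, the all-compound median minus 4 SD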;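 also: 0% = 20 µM Hyamine control and 100% = vehicle cell control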); settings: HCT116 PTEN-deleted viability, 60 h, at 10 µM, hits give low values
[6] = RAM pathway blockade in budding yeast – dse1pr::URA3 reporter, 5-FOA selection, pilot screen (AID 869;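 active = inhibition over a set limit, the all-compound mean plus 3 SD, in both replicate runs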;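 also: 0% = DMSO wells with no growth and 100% = 10 µM 1-NA-PP1 with full growth; RAM network block rescues cells from 5-FOA so hits raise OD615 growth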); settings: S. cerevisiae dse1pr::URA3 5-FOA growth, OD615, 2 d; at 10 µM; hits give high values; strain carries analog-sensitive mutant Cbk1 kinase
[7] = RAM signaling pathway blockade in yeast – S. cerevisiae, Pdr1DBD-CYC8 efflux-inhibited sensitized strain, primary screen (AID 1298;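 active = RAM network inhibition above 8.4% in each of two replicates, 3 SD over the compound average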;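 also: 0% = DMSO untreated cells without growth and 100% = 10 µM 1-NA-PP1 full growth; higher means more yeast growth rescued from 5-FOA killing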); settings: S. cerevisiae cbk1-as DSE1-URA3 strain, 5-FOA growth OD615, 2 d; at 50 µM; hits give high values

Cc1ccc(C)c(-n2c(Cc3cc(=O)[nH]c(=O)[nH]3)nnc2SC(C)C)c1
inactive: growth inhibition [1] 0.205% | growth inhibition [2] 11.1% | viability increase [3] -3.19% | viability [4] 97.7% | viability [5] 89.9% | inhibition [6] 1.74% | RAM network inhibition [7] 0.84%

COc1ccc(CCNC(=O)c2ccco2)cc1
inactive: growth inhibition [1] 13.4% | growth inhibition [2] 8.97% | viability increase [3] -2.79% | viability [4] 107% | viability [5] 91.8% | inhibition [6] 1.58% | RAM network inhibition [7] -1.03%

CCOC(=O)Cc1nnc(NC(=O)CSc2nncn2C)s1
inactive: growth inhibition [1] -1.1% | growth inhibition [2] 7.44% | viability increase [3] -0.06% | viability [4] 98.5% | viability [5] 94.5% | inhibition [6] 1.5% | RAM network inhibition [7] 2.87%

O=C(Cn1ncc2c(=O)oc3ccccc3c21)NCCN1CCN(c2ccccc2F)CC1
inactive: growth inhibition [1] 1.82% | growth inhibition [2] -16.2% | viability increase [3] -0.78% | viability [4] 92.8% | viability [5] 91.5% | inhibition [6] 0.705% | RAM network inhibition [7] 1.34%

Cc1cc2cc(CNC(=O)c3ccc(Br)o3)ccc2n1C
inactive: growth inhibition [1] -9.25% | growth inhibition [2] -10.3% | viability increase [3] -2.79% | viability [4] 94.2% | viability [5] 92.1% | inhibition [6] 1.93% | RAM network inhibition [7] 9.25%

CCCCNC(=O)C1c2cc(OC)c(OC)cc2C(=O)N(C)C1c1ccc(OC)cc1 (configuration not stated)
inactive: growth inhibition [1] -7.31% | growth inhibition [2] -7.21% | viability increase [3] -2.49% | viability [4] 92.5% | viability [5] 98.4% | inhibition [6] 1.63% | RAM network inhibition [7] 1.97%

COc1ccc(OC)c(-c2nnc(NC(=O)C(C)Sc3nncn3C)s2)c1 (configuration not stated)
inactive: growth inhibition [1] -1.32% | growth inhibition [2] 23.7% | viability increase [3] -4.48% | viability [4] 106% | viability [5] 95.5% | inhibition [6] 0.65% | RAM network inhibition [7] 0.37%

Cc1cc(C(=O)NCC(c2ccco2)N(C)C)no1 (configuration not stated)
inactive: growth inhibition [1] -3.54% | growth inhibition [2] -10.7% | viability increase [3] -2.83% | viability [4] 98.1% | viability [5] 99.6% | inhibition [6] 1.4% | RAM network inhibition [7] 8.39%

CC(C)(Oc1ccc(-c2ccco2)cc1)C(=O)O
inactive: growth inhibition [1] -0.405% | growth inhibition [2] 0.705% | viability increase [3] -0.38% | viability [4] 97.8% | viability [5] 96.8% | inhibition [6] 0.31% | RAM network inhibition [7] 1.07%

O=C(Nc1cccnc1)c1cc(-c2ccc(Br)cc2)on1
inactive: growth inhibition [1] -9.68% | growth inhibition [2] -9.79% | viability increase [3] 0.92% | viability [4] 100% | viability [5] 95.9% | inhibition [6] 0.76% | RAM network inhibition [7] 6.96%

CC(=O)C(Sc1ccc2nnc(-c3ccc(F)cc3)n2n1)C(C)=O
inactive: growth inhibition [1] 2.49% | growth inhibition [2] 26.7% | viability increase [3] -3.38% | viability [4] 91% | viability [5] 86.3% | inhibition [6] -0.355% | RAM network inhibition [7] 7.13%

CC(CCc1ccccc1)NC(=O)CSc1nnnn1C (configuration not stated)
inactive: growth inhibition [1] -6.04% | growth inhibition [2] -18.6% | viability increase [3] -1.52% | viability [4] 101% | viability [5] 101% | inhibition [6] 1.61% | RAM network inhibition [7] 4.5%

O=C(Cn1ncc2c(=O)oc3ccccc3c21)N1CCC(N2CCCCC2)CC1
inactive: growth inhibition [1] 9.66% | growth inhibition [2] 1.36% | viability increase [3] -1.31% | viability [4] 99.5% | viability [5] 99.8% | inhibition [6] 1.65% | RAM network inhibition [7] 4.58%

Cc1ccc(C2CC(c3cccc(C)c3)n3nc(N)nc3N2)cc1 (configuration not stated)
inactive: growth inhibition [1] -0.275% | growth inhibition [2] 16.7% | viability increase [3] -3.52% | viability [4] 89.6% | viability [5] 81% | inhibition [6] 1.81% | RAM network inhibition [7] 1.43%

CCc1nnc(NC(=O)C2CCCCC2)s1
inactive: growth inhibition [1] 5.8% | growth inhibition [2] 14.7% | viability increase [3] 1.12% | viability [4] 109% | viability [5] 106% | inhibition [6] 0.455% | RAM network inhibition [7] 1.04%

CC1=C(C(=O)Nc2ccccc2C)C(c2ccccc2)NC(=O)N1 (configuration not stated)
inactive: growth inhibition [1] 0.05% | growth inhibition [2] -7.71% | viability increase [3] -1.25% | viability [4] 97.9% | viability [5] 97.9% | inhibition [6] 1.01% | RAM network inhibition [7] 2.69%

CCCSC1=C(C#N)C(c2ccc(Cl)cc2Cl)CC(=O)N1 (configuration not stated)
inactive: growth inhibition [1] 3.83% | growth inhibition [2] 24% | viability increase [3] -1.42% | viability [4] 83.5% | viability [5] 79.4% | inhibition [6] 1.54% | RAM network inhibition [7] 3.58%

O=C(c1ccccc1Cl)N1CCC(c2nc3c(nnn3Cc3ccco3)c(=O)[nH]2)CC1
inactive: growth inhibition [1] -6.62% | growth inhibition [2] -11.1% | viability increase [3] -4.32% | viability [4] 92.5% | viability [5] 87.3% | inhibition [6] 0.69% | RAM network inhibition [7] 3.74%

COc1ccc(NC(=O)c2nc3nc(C)cc(C(F)F)n3n2)cc1OC
inactive: growth inhibition [1] -10.9% | growth inhibition [2] -6.71% | viability increase [3] 2.09% | viability [4] 108% | viability [5] 102% | inhibition [6] 0.885% | RAM network inhibition [7] 1.05%

O=C(CCCOc1ccccc1)n1nnc2ccccc21
inactive: growth inhibition [1] -10.8% | growth inhibition [2] -9.88% | viability increase [3] -1.21% | viability [4] 98.9% | viability [5] 100% | inhibition [6] 0.75% | RAM network inhibition [7] 0.05%

Cc1cnc(C(=O)OCC(=O)Nc2cccc(Cl)c2)cn1
inactive: growth inhibition [1] -0.055% | growth inhibition [2] 1.48% | viability increase [3] -3.1% | viability [4] 92.5% | viability [5] 92.3% | inhibition [6] 0.405% | RAM network inhibition [7] 0.67%

CCOC(=O)c1cnc2ccc(Br)cc2c1NCC(C)O (configuration not stated)
inactive: growth inhibition [1] -11.9% | growth inhibition [2] -9.36% | viability increase [3] -4.28% | viability [4] 91.4% | viability [5] 89.2% | inhibition [6] 1.19% | RAM network inhibition [7] 2.79%

CCCC(=O)C1=C(O)C(C(=O)OC)C(C)(C)CC1=N (configuration not stated)
inactive: growth inhibition [1] 1.4% | growth inhibition [2] -3.15% | viability increase [3] -0.38% | viability [4] 100% | viability [5] 101% | inhibition [6] 1.01% | RAM network inhibition [7] -0.57%

O=C(CSc1nc2c(c(=O)n1-c1ccc(Cl)cc1)SCC2)Nc1ccc2c(c1)OCCO2
inactive: growth inhibition [1] -7.54% | growth inhibition [2] 10.9% | viability increase [3] -2.7% | viability [4] 92% | viability [5] 84.8% | inhibition [6] 2.02% | RAM network inhibition [7] 4.16%

Cc1cc(C(=O)N2CCN(C(c3ccccc3)c3ccccc3)CC2)on1
inactive: growth inhibition [1] -11.2% | growth inhibition [2] -5.41% | viability increase [3] 0.42% | viability [4] 89.7% | viability [5] 76.7% | inhibition [6] 2.04% | RAM network inhibition [7] 3.7%

N#CCCN1CCN(S(=O)(=O)c2ccc(S(=O)(=O)NCC3CCCO3)cc2)CC1 (configuration not stated)
inactive: growth inhibition [1] -1.2% | growth inhibition [2] 5.28% | viability increase [3] 0.55% | viability [4] 105% | viability [5] 104% | inhibition [6] 0.51% | RAM network inhibition [7] -2.15%

N#Cc1nc(-c2ccccc2Cl)oc1NCC1CCCO1 (configuration not stated)
inactive: growth inhibition [1] -2.88% | growth inhibition [2] 8.84% | viability increase [3] 0.31% | viability [4] 91.1% | viability [5] 86.8% | inhibition [6] 1.48% | RAM network inhibition [7] 1.33%

Cc1ccccc1NC(=O)c1cnn(-c2ccccc2)c1NC(=O)c1ccco1
inactive: growth inhibition [1] -12.6% | growth inhibition [2] -3.13% | viability increase [3] -0.49% | viability [4] 103% | viability [5] 98.2% | inhibition [6] 0.855% | RAM network inhibition [7] 1.65%

COc1ccc(C(C(=O)NC2CCCC2)N2CCc3ccccc32)cc1 (configuration not stated)
inactive: growth inhibition [1] -12.6% | growth inhibition [2] -11.4% | viability increase [3] -3.02% | viability [4] 92.8% | viability [5] 87.9% | inhibition [6] 1.26% | RAM network inhibition [7] 1.52%

O=C(N1CCN(c2ccc(F)cc2)CC1)C12CC3CC(CC(C3)C1)C2
inactive: growth inhibition [1] -15.7% | growth inhibition [2] -5.23% | viability increase [3] -0.18% | viability [4] 84.1% | viability [5] 83.6% | inhibition [6] 0.94% | RAM network inhibition [7] 11.5%

CC(C)C12CN3CC(C(C)C)(CN(C1)C31C(=O)Nc3ccccc31)C2=O (configuration not stated)
inactive: growth inhibition [1] -16.5% | growth inhibition [2] -17.8% | viability increase [3] -0.6% | viability [4] 90.3% | viability [5] 101% | inhibition [6] 1.05% | RAM network inhibition [7] 3.39%

c1cn(CCCNc2ncnc3nc[nH]c23)cn1
inactive: growth inhibition [1] -7.59% | growth inhibition [2] -16.1% | viability increase [3] -1.91% | viability [4] 111% | viability [5] 96.2% | inhibition [6] 0.895% | RAM network inhibition [7] 2.98%

CC(C)N(CCc1ccncc1)C(=O)Nc1ccc(F)cc1
inactive: growth inhibition [1] 0.1% | growth inhibition [2] -7.37% | viability increase [3] -2.27% | viability [4] 102% | viability [5] 96.8% | inhibition [6] 1.21% | RAM network inhibition [7] 5.33%

CCCCn1c(CCC(=O)O)ccc1-c1cccs1
inactive: growth inhibition [1] 6.82% | growth inhibition [2] 10.6% | viability increase [3] -3.36% | viability [4] 97.1% | viability [5] 94.8% | inhibition [6] 0.85% | RAM network inhibition [7] -1.84%

CCOC(=O)C1C(=O)CC(C)(O)C(C(=O)OCC)C1/C=C/c1ccccc1 (configuration not stated)
inactive: growth inhibition [1] -4.58% | growth inhibition [2] 2.66% | viability increase [3] -3.71% | viability [4] 94.4% | viability [5] 83.1% | inhibition [6] 0.605% | RAM network inhibition [7] 7.42%

Cc1cc(C)cc(-c2nc(-c3ccncc3)no2)c1
inactive: growth inhibition [1] 0.275% | growth inhibition [2] 15.9% | viability increase [3] 3.69% | viability [4] 91.1% | viability [5] 92% | inhibition [6] 1.11% | RAM network inhibition [7] 5.99%
